Assay results from ChEMBL document CHEMBL3227946, “Antianaphylactic agents. 1. 2-(Acylamino)oxazoles” (1979).
The source made the active and inactive calls. No rule for the calls is given here.

How the values were obtained:
[1] = Antianaphylactic activity in ovalbumin sensitized albino guinea pig chopped lung assessed as inhibition of antigen-induced histamine release at 10 ug/mL after 15 mins relative to control; assay type: functional, Cavia porcellus
Procedure, shortened: (§1)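 Lungs were perfused with Tyrode's, chopped into 0.5-mm cubes and split into 100-mg aliquots. Aliquots were challenged with antigen ± compound and rocked at 37 °C for 15 min. Unchallenged controls gave spontaneous release. Supernatant histamine or SRS-A was bioassayed on guinea pig ileum against standards. Values are % inhibition, mean of four samples.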

Rattus norvegicus = assay: Antianaphylactic activity in antiovalbumin IgE serum-treated Wistar rat at 2 x 100 mg/kg, po administered 2.5 hrs prior to ovalbumin challenge measured after 45 mins by passive cutaneous anaphylaxis test; assay type: functional, organism-based; parameters: dose 100 mg/kg; settings: in the assay text read “2 hrs and again 30 mins prior to” for “2.5 hrs prior to”
Procedure, shortened: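 Female Wistar rats, shaved and lightly anaesthetized, received an intradermal abdominal injection of diluted rat antiovalbumin IgE serum. After 24 h they were challenged iv with ovalbumin mixed with dye. Compound was given at 2 h and again at 30 min before challenge. Rats were killed 45 min after challenge and the blue area on the inner skin surface was measured.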

[2] = Antianaphylactic activity in ovalbumin sensitized albino guinea pig chopped lung assessed as inhibition of antigen-induced slow-reacting substance of anaphylaxis release at 10 ug/mL after 15 mins relative to control; assay type: functional, Cavia porcellus; procedure, shortened: as §1
[3] = Antianaphylactic activity in human chopped lung treated with atopic serum isolated from patients allergic to cocksfoot pollen assessed as inhibition of antigen-induced histamine release at 10 ug/mL after 15 mins relative to control; assay type: functional; settings: 0.25 h
Procedure, shortened: (§2)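 Surgical human lung (bronchial carcinoma resections) was washed in Hank's, chopped into 0.5-mm cubes and incubated for 18 h at 18 °C with atopic serum from cocksfoot pollen-allergic patients. Tissue was washed, equilibrated in Tyrode's at 37 °C and challenged with saline pollen extract ± compound for 15 min. Histamine or SRS-A in the supernatant was bioassayed on guinea pig ileum. Values are % inhibition, mean of four samples.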

[4] = Antianaphylactic activity in human chopped lung treated with atopic serum isolated from patients allergic to cocksfoot pollen assessed as inhibition of antigen-induced slow-reacting substance of anaphylaxis release at 10 ug/mL after 15 mins relative to control; assay type: functional; settings: 0.25 h; procedure, shortened: as §2
Cavia porcellus [5] = assay: (§3) Antianaphylactic activity in ovalbumin/ovalbumin aerosol sensitized guinea pig bronchospasm model assessed as ratio of mean collapse time after pretreatment with compound to mean collapse time of control animal at 2 x 100 mg/kg, po compound administered prior to antigen challenge by Herxheimer test; assay type: functional
Procedure, shortened: (§4)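 Ovalbumin-sensitized male guinea pigs were exposed in a chamber to ovalbumin aerosol (1% w/v) until a convulsive cough; that time is the collapse time. Compound was given orally either 2 h before challenge or in two doses at 0.5 and 3 h before. Where used, mepyramine was given at 0.5 mg/kg sc 0.5 h before. Ratio is mean collapse time of treated animals over that of controls.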

Cavia porcellus [6] = assay: as §3, with “with compound in presence of mepyramine to mean” for “with compound to mean”; assay type: functional; procedure, shortened: as §4

CC(=O)N(C)c1nc(C)co1
inhibition (INH) [1]: 0% | Activity (Rattus norvegicus): inactive | inhibition (INH) [2]: 9%

CCCCN(C(=O)C(C)(C)C)c1nc(C)co1
inhibition (INH) [1]: 0% | inhibition at 10 µg/mL [3]: 37% | Activity (Rattus norvegicus): inactive | inhibition at 10 µg/mL [4]: 23% | inhibition (INH) [2]: 23% | Ratio (Cavia porcellus [5]): 4.4 | Ratio (Cavia porcellus [6]): 7.7

CCCCCCC(=O)N(CCCC)c1nc(C)co1
Activity (Rattus norvegicus): inactive | inhibition (INH) [2]: 8%

CCCCN(C(C)=O)c1nc(C)c(C)o1
inhibition (INH) [1]: 13% | Activity (Rattus norvegicus): inactive | inhibition (INH) [2]: 32%

C=CCN(C(=O)CCC)c1nc(C)co1
inhibition (INH) [1]: 51% | Activity (Rattus norvegicus): inactive | inhibition (INH) [2]: 31%

CCCCN(C(=O)CCC)c1nc(C)c(C)o1
inhibition (INH) [1]: 46% | Activity (Rattus norvegicus): inactive | inhibition (INH) [2]: 37%

Cc1coc(N(C)C(=O)C(C)C)n1
inhibition (INH) [1]: 61% | Activity (Rattus norvegicus): inactive | inhibition (INH) [2]: 25%

CCCCN(C(C)=O)c1nc(C)co1
inhibition (INH) [1]: 26% | Activity (Rattus norvegicus): inactive | inhibition (INH) [2]: 39%

CCCCc1coc(N(CCCC)C(=O)C(C)C)n1
Activity (Rattus norvegicus): inactive | inhibition (INH) [2]: 14%

CCCCCCN(C(C)=O)c1nc(C)co1
inhibition at 10 µg/mL [3]: 13% | Activity (Rattus norvegicus): inactive | inhibition at 10 µg/mL [4]: 15% | inhibition (INH) [2]: 8%

CCCCN(C(=O)C(C)CC)c1nc(C)co1 (stereo in doubt; 39) [listing 1 of 2 here]
Activity (Rattus norvegicus): inactive

CCCC(=O)N(CC)c1nc(C)co1
inhibition (INH) [1]: 30% | Activity (Rattus norvegicus): inactive | inhibition (INH) [2]: 13%

CCCCCN(C(=O)CC)c1nc(C)co1
inhibition (INH) [1]: 16% | Activity (Rattus norvegicus): inactive | inhibition (INH) [2]: 41%

CCCCN(C(=O)C(C)C)c1ncc(C2CCCCC2)o1
Activity (Rattus norvegicus): inactive | inhibition (INH) [2]: 21%

CCCCCCN(C(=O)C(C)C)c1nc(C)co1
inhibition (INH) [1]: 18% | Activity (Rattus norvegicus): inactive | inhibition (INH) [2]: 42%

CCCCC(=O)N(CCCC)c1nc(C)co1
inhibition (INH) [1]: 21% | Activity (Rattus norvegicus): inactive | inhibition (INH) [2]: 49%

CCCC(=O)N(c1nc(C)co1)C1CCCCC1
inhibition (INH) [1]: 37% | Activity (Rattus norvegicus): inactive | inhibition (INH) [2]: 29%

CCCCN(C(=O)CC1CCCC1)c1nc(C)co1
inhibition (INH) [1]: 0% | inhibition at 10 µg/mL [3]: 0% | Activity (Rattus norvegicus): inactive | inhibition at 10 µg/mL [4]: 0% | inhibition (INH) [2]: 22%

CCCCN(C(=O)C(C)CC)c1nc(C)co1 (racemic)
Activity (Rattus norvegicus): inactive

CCCCN(C(=O)C(C)C)c1nc(C)co1 [ISAMOXOLE]
inhibition (INH) [1]: 38% | inhibition at 10 µg/mL [3]: 23% | Activity (Rattus norvegicus): inactive | inhibition at 10 µg/mL [4]: 93% | inhibition (INH) [2]: 54% | Ratio (Cavia porcellus [5]): 4.6 | Ratio (Cavia porcellus [6]): 5.9

CCCCCN(C(=O)C(C)C)c1nc(C)co1
inhibition (INH) [1]: 28% | inhibition at 10 µg/mL [3]: 14% | Activity (Rattus norvegicus): inactive | inhibition at 10 µg/mL [4]: 47% | inhibition (INH) [2]: 66%

CCCCN(C(=O)C(C)C)c1ncc(CC)o1
inhibition (INH) [1]: 52% | Activity (Rattus norvegicus): inactive | inhibition (INH) [2]: 35%

CCCC(=O)N(CC(C)CC)c1nc(C)co1 (stereo not given)
inhibition (INH) [1]: 35% | Activity (Rattus norvegicus): inactive | inhibition (INH) [2]: 33%

CCC(C)CN(C(=O)C(C)C)c1nc(C)co1 (stereo not given)
inhibition (INH) [1]: 29% | Activity (Rattus norvegicus): inactive | inhibition (INH) [2]: 37%

CCCCN(C(=O)CCC)c1nc(C)co1
inhibition (INH) [1]: 33% | inhibition at 10 µg/mL [3]: 14% | Activity (Rattus norvegicus): inactive | inhibition at 10 µg/mL [4]: 88% | inhibition (INH) [2]: 52% | Ratio (Cavia porcellus [5]): 4.3 | Ratio (Cavia porcellus [6]): 6.4

C=CCN(C(=O)C(C)C)c1nc(C)co1
inhibition (INH) [1]: 42% | Activity (Rattus norvegicus): inactive | inhibition (INH) [2]: 23%

CCCCN(C(=O)C(C)CC)c1nc(C)co1 (stereo in doubt; 39) [listing 2 of 2 here]
inhibition (INH) [1]: 30% | inhibition (INH) [2]: 79%
